≈ marks a conversion by molar mass, not a printed value. Calls of active or inactive are those of the source. No cut-off for these calls is given here.
Assays:
Klebsiella pneumoniae [1] = test: Bactericidal activity against Klebsiella pneumoniae VT 1367 assessed as eradication of pre-formed biofilm at 50 times MIC after 24 hrs; assay type: functional
Outline: (§1)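 24-h, 37°C 96-well biofilms were washed three times with 0.15 M phosphate buffer pH 7.2. They were treated 24 h at 37°C with antibiotic at 50 times MIC, alone or with DNase I at 5 μg/ml, in medium. Biomass: 0.1% crystal violet for 30 min at room temperature, water washes, ethanol-acetone (80:20) solubilization, absorbance at 570 nm.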

Streptococcus pyogenes [2] = test: Antimicrobial activity against Streptococcus pyogenes VT 59 by broth microdilution method; assay type: functional
Outline: (§2)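 MICs by broth microdilution following CLSI guidelines, in cation-adjusted Mueller-Hinton broth or Haemophilus test medium broth. Cultures were grown at 37°C without shaking.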

Klebsiella pneumoniae [3] = test: Bactericidal activity against Klebsiella pneumoniae VT 1367 assessed as eradication of pre-formed biofilm at 50 times MIC after 24 hrs by serial dilution; assay type: functional
Outline: (§3)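 Preformed 24-h biofilms in 96-well plates got antibiotic at 50 times MIC, DNase I at 5 μg/ml, or both, for 24 h at 37°C. Wells were scraped into 1.0 ml of 0.15 M phosphate buffer pH 7.2, serially diluted and plated; result is log10 CFU/well. Mean ± SEM of three independent experiments, counts done in triplicate.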

Escherichia coli [4] = test: Bactericidal activity against Escherichia coli ATCC 25922 assessed as eradication of pre-formed biofilm at 50 times MIC after 24 hrs by serial dilution; assay type: functional; outline: as §3
Pseudomonas aeruginosa [5] = test: Bactericidal activity against Pseudomonas aeruginosa ATCC 27853 assessed as eradication of pre-formed biofilm at 1 to 10 times MIC after 24 hrs; assay type: functional, organism-based
Outline: (§4)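 Biofilms were grown 24 h at 37°C in 96-well plates from a 24-h broth culture (inoculum 7.53 ± 0.22 log10 CFU/ml). […] Read-out was crystal-violet biomass (OD570) and CFU by serial dilution plating.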

Acinetobacter baumannii [6] = test: Bactericidal activity against Acinetobacter baumannii VT 126 assessed as eradication of pre-formed biofilm at 1 to 10 times MIC after 24 hrs; assay type: functional, organism-based; outline: as §4
Klebsiella pneumoniae [7] = test: Bactericidal activity against Klebsiella pneumoniae VT 1367 assessed as eradication of pre-formed biofilm at 1 to 10 times MIC after 24 hrs; assay type: functional, organism-based; outline: as §4
Staphylococcus aureus [8] = test: Bactericidal activity against Staphylococcus aureus ATCC 29213 assessed as eradication of pre-formed biofilm at 1 to 10 times MIC after 24 hrs by serial dilution; assay type: functional, organism-based; outline: as §4
Acinetobacter baumannii [9] = test: Bactericidal activity against Acinetobacter baumannii VT 126 assessed as eradication of pre-formed biofilm at 50 times MIC after 24 hrs by serial dilution; assay type: functional; outline: as §3
Pseudomonas aeruginosa [10] = test: Antimicrobial activity against Pseudomonas aeruginosa ATCC 27853 by broth microdilution method; assay type: functional; outline: as §2
Haemophilus influenzae [11] = test: Bactericidal activity against Haemophilus influenzae VT450-2006 assessed as eradication of pre-formed biofilm at 1 to 10 times MIC after 24 hrs; assay type: functional, organism-based; outline: as §4
Klebsiella pneumoniae [12] = test: Antimicrobial activity against Klebsiella pneumoniae VT 1367 by broth microdilution method; assay type: functional; outline: as §2
Escherichia coli [13] = test: Bactericidal activity against Escherichia coli ATCC 25922 assessed as eradication of pre-formed biofilm at 50 times MIC after 24 hrs; assay type: functional; outline: as §1
Acinetobacter baumannii [14] = test: Antimicrobial activity against Acinetobacter baumannii VT 126 by broth microdilution method; assay type: functional; outline: as §2
Haemophilus influenzae [15] = test: Bactericidal activity against Haemophilus influenzae VT450-2006 assessed as eradication of pre-formed biofilm at 50 times MIC after 24 hrs; assay type: functional; outline: as §1
Staphylococcus aureus [16] = test: Bactericidal activity against Staphylococcus aureus ATCC 29213 assessed as eradication of pre-formed biofilm at 50 times MIC after 24 hrs by serial dilution; assay type: functional; outline: as §3
Streptococcus pyogenes [17] = test: Bactericidal activity against Streptococcus pyogenes VT 59 assessed as eradication of pre-formed biofilm at 1 to 10 times MIC after 24 hrs; assay type: functional, organism-based; outline: as §4
Escherichia coli [18] = test: Bactericidal activity against Escherichia coli ATCC 25922 assessed as eradication of pre-formed biofilm at 1 to 10 times MIC after 24 hrs; assay type: functional, organism-based; outline: as §4
Haemophilus influenzae [19] = test: Bactericidal activity against Haemophilus influenzae VT450-2006 assessed as eradication of pre-formed biofilm at 50 times MIC after 24 hrs by serial dilution; assay type: functional; outline: as §3
Escherichia coli [20] = test: Antimicrobial activity against Escherichia coli ATCC 25922 by broth microdilution method; assay type: functional; outline: as §2
Haemophilus influenzae [21] = test: Antimicrobial activity against Haemophilus influenzae VT450-2006 by broth microdilution method; assay type: functional; outline: as §2
Staphylococcus aureus [22] = test: Antimicrobial activity against Staphylococcus aureus ATCC 29213 by broth microdilution method; assay type: functional; outline: as §2
Pseudomonas aeruginosa [23] = test: Bactericidal activity against Pseudomonas aeruginosa ATCC 27853 assessed as eradication of pre-formed biofilm at 50 times MIC after 24 hrs by serial dilution; assay type: functional; outline: as §3
Streptococcus pyogenes [24] = test: Bactericidal activity against Streptococcus pyogenes VT 59 assessed as eradication of pre-formed biofilm at 50 times MIC after 24 hrs; assay type: functional; outline: as §1
Acinetobacter baumannii [25] = test: Bactericidal activity against Acinetobacter baumannii VT 126 assessed as eradication of pre-formed biofilm at 50 times MIC after 24 hrs; assay type: functional; outline: as §1
Pseudomonas aeruginosa [26] = test: Bactericidal activity against Pseudomonas aeruginosa ATCC 27853 assessed as eradication of pre-formed biofilm at 50 times MIC after 24 hrs; assay type: functional; outline: as §1
Streptococcus pyogenes [27] = test: Bactericidal activity against Streptococcus pyogenes VT 59 assessed as eradication of pre-formed biofilm at 50 times MIC after 24 hrs by serial dilution; assay type: functional; outline: as §3
Staphylococcus aureus [28] = test: Bactericidal activity against Staphylococcus aureus ATCC 29213 assessed as eradication of pre-formed biofilm at 50 times MIC after 24 hrs; assay type: functional; outline: as §1

Structure (SMILES) | MIC (Streptococcus pyogenes [2]) [µg/mL] | MIC (Pseudomonas aeruginosa [10]) [µg/mL] | MIC (Klebsiella pneumoniae [12]) [µg/mL] | MIC (Acinetobacter baumannii [14]) [µg/mL] | MIC (Haemophilus influenzae [21]) [µg/mL] | MIC (Staphylococcus aureus [22]) [µg/mL] | log10cfu (Klebsiella pneumoniae [3]) | log10cfu (Escherichia coli [4]) | inhibition (Pseudomonas aeruginosa [5]) | inhibition (Acinetobacter baumannii [6]) | inhibition (Klebsiella pneumoniae [7]) | inhibition (Staphylococcus aureus [8]) | log10cfu (Acinetobacter baumannii [9]) | inhibition (Haemophilus influenzae [11]) | inhibition (INH) (Escherichia coli [13]) [%] | log10cfu (Staphylococcus aureus [16]) | inhibition (Streptococcus pyogenes [17]) | inhibition (Escherichia coli [18]) | log10cfu (Haemophilus influenzae [19]) | log10cfu (Streptococcus pyogenes [27]) | further results
CC[C@H]1OC(=O)[C@H](C)[C@@H](O[C@H]2C[C@@](C)(OC)[C@@H](O)[C@H](C)O2)[C@H](C)[C@@H](O[C@@H]2O[C@H](C)C[C@H](N(C)C)[C@H]2O)[C@](C)(O)C[C@@H](C)CN(C)[C@H](C)[C@@H](O)[C@]1(C)O [AZITHROMYCIN] | 0.25 (≈ 0.334 µM) | – | – | – | 1 (≈ 1.34 µM) | 0.3 (≈ 0.401 µM) | – | – | inactive | inactive | inactive | inactive | – | inactive | – | 9.75 | inactive | inactive | 8.14 | 8.24 | inhibition (INH) (Streptococcus pyogenes [24]): 20%
CO/N=C(\C(=O)N[C@@H]1C(=O)N2C(C(=O)O)=C(COC(C)=O)CS[C@H]12)c1csc(N)n1 [CEFOTAXIME] | 0.03 (≈ 0.0659 µM) | 64 (≈ 141 µM) | 0.06 (≈ 0.132 µM) | 1.5 (≈ 3.29 µM) | 0.16 (≈ 0.351 µM) | 3.8 (≈ 8.34 µM) | 8.54 | 8.66 | inactive | inactive | inactive | inactive | 8.32 | inactive | 10 | 9.67 | inactive | inactive | 8.45 | 8.2 | MIC (Escherichia coli [20]): 1.5 µg/mL (≈ 3.29 µM); log10cfu (Pseudomonas aeruginosa [23]): 8.68; inhibition (INH) (Pseudomonas aeruginosa [26]): 10%

More lines, main results first:

MIC (Streptococcus pyogenes [2]) [µg/mL] | MIC (Pseudomonas aeruginosa [10]) [µg/mL] | MIC (Klebsiella pneumoniae [12]) [µg/mL] | MIC (Acinetobacter baumannii [14]) [µg/mL] | MIC (Haemophilus influenzae [21]) [µg/mL] | MIC (Staphylococcus aureus [22]) [µg/mL] | Structure (SMILES) | log10cfu (Klebsiella pneumoniae [3]) | log10cfu (Escherichia coli [4]) | inhibition (Pseudomonas aeruginosa [5]) | inhibition (Acinetobacter baumannii [6]) | inhibition (Klebsiella pneumoniae [7]) | inhibition (Staphylococcus aureus [8]) | log10cfu (Acinetobacter baumannii [9]) | inhibition (Haemophilus influenzae [11]) | inhibition (INH) (Escherichia coli [13]) [%] | log10cfu (Staphylococcus aureus [16]) | inhibition (Streptococcus pyogenes [17]) | inhibition (Escherichia coli [18]) | log10cfu (Haemophilus influenzae [19]) | log10cfu (Streptococcus pyogenes [27]) | further results
0.5 | 0.6 | 0.15 | 8 | 0.07 | 0.3 | C[C@H]1COc2c(N3CCN(C)CC3)c(F)cc3c(=O)c(C(=O)O)cn1c23.C[C@H]1COc2c(N3CCN(C)CC3)c(F)cc3c(=O)c(C(=O)O)cn1c23.O [LEVOFLOXACIN] | 8.62 | 8.46 | inactive | inactive | inactive | inactive | 8.26 | inactive | 10 | 7.39 | inactive | inactive | 8.25 | 6.39 | inhibition (INH) (Klebsiella pneumoniae [1]): 10%; inhibition (INH) (Haemophilus influenzae [15]): 10%; MIC (Escherichia coli [20]): 0.035 µg/mL; log10cfu (Pseudomonas aeruginosa [23]): 8.69; inhibition (INH) (Streptococcus pyogenes [24]): 10%; inhibition (INH) (Acinetobacter baumannii [25]): 10%; inhibition (INH) (Pseudomonas aeruginosa [26]): 10%; inhibition (INH) (Staphylococcus aureus [28]): 10%
0.25 (≈ 0.304 µM) | 16 (≈ 19.4 µM) | 16 (≈ 19.4 µM) | 8 (≈ 9.72 µM) | 0.8 (≈ 0.972 µM) | 0.25 (≈ 0.304 µM) | CO[C@H]1/C=C/O[C@@]2(C)Oc3c(C)c(O)c4c(O)c(c(/C=N/N5CCN(C)CC5)c(O)c4c3C2=O)NC(=O)/C(C)=C\C=C\[C@H](C)[C@H](O)[C@@H](C)[C@@H](O)[C@@H](C)[C@H](OC(C)=O)[C@@H]1C [RIFAMPIN] | 8.5 | 8.58 | inactive | inactive | inactive | inactive | 8.15 | inactive | 10 | 7.5 | inactive | inactive | 8.14 | 6.44 | inhibition (INH) (Klebsiella pneumoniae [1]): 10%; inhibition (INH) (Haemophilus influenzae [15]): 10%; MIC (Escherichia coli [20]): 8 µg/mL (≈ 9.72 µM); log10cfu (Pseudomonas aeruginosa [23]): 8.56; inhibition (INH) (Streptococcus pyogenes [24]): 10%; inhibition (INH) (Acinetobacter baumannii [25]): 10%; inhibition (INH) (Pseudomonas aeruginosa [26]): 10%; inhibition (INH) (Staphylococcus aureus [28]): 10%
0.25 (≈ 0.715 µM) | 128 (≈ 366 µM) | 64 (≈ 183 µM) | 50 (≈ 143 µM) | 0.5 (≈ 1.43 µM) | 0.025 (≈ 0.0715 µM) | CC1(C)S[C@@H]2[C@H](NC(=O)[C@H](N)c3ccccc3)C(=O)N2[C@H]1C(=O)O [AMPICILLIN] | 8.33 | 8.55 | inactive | inactive | inactive | inactive | 8.29 | inactive | 10 | 9.51 | inactive | inactive | 8.44 | 8.16 | MIC (Escherichia coli [20]): 16 µg/mL (≈ 45.8 µM); log10cfu (Pseudomonas aeruginosa [23]): 8.62; inhibition (INH) (Pseudomonas aeruginosa [26]): 10%
